Test [1] addresses T1, Toll-like receptor 9 (Mus musculus) (UniProt Q9EQU3).
T1 sequence (whole entry): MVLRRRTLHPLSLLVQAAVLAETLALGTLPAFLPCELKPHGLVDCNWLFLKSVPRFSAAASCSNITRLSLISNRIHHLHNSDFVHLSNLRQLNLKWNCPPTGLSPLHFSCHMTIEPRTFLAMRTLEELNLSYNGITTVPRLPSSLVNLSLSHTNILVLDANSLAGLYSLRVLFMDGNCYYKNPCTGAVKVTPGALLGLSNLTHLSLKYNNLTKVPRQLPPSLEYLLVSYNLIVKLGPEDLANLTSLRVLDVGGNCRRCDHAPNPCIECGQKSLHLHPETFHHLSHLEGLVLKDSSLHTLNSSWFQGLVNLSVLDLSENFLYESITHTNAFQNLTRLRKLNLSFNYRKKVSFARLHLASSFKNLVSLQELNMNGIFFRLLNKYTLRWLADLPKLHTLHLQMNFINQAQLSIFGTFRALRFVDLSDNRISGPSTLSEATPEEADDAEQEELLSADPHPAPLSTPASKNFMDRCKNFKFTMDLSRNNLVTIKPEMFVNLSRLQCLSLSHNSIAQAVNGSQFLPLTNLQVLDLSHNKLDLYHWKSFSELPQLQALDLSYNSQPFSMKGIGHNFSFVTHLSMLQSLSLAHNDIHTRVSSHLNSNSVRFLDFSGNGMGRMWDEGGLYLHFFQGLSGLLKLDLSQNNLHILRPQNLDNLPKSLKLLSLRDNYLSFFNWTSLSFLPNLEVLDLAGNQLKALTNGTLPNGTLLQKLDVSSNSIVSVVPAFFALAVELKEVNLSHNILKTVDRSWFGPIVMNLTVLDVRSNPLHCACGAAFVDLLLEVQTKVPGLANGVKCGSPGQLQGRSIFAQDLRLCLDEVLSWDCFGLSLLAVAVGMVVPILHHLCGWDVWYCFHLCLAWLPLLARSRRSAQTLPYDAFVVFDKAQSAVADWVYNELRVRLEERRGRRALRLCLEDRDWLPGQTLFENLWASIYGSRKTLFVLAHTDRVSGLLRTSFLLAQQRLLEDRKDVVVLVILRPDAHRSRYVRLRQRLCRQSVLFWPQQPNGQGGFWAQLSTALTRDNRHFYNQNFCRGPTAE
The experiment in a line: Inhibition of TLR9 in BALB/c mouse BMDM assessed as downregulation of CpG-stimulated IL-6 level at 5 ug/ml preincubated for 18 hrs followed by CpG challenge measured after 24 hrs by ELISA relative to control. In short, it runs like this: (§1)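 BALB/c male bone marrow macrophages were differentiated 7 days with L929 supernatant (≥99% CD11b+/F4/80+). Cells were plated at 2 × 10^5/well in triplicate, rested overnight, and given compounds at 5 μg/mL for 18 h. They were then stimulated with 100 ng/mL S. minnesota LPS, 10 ng/mL Pam3CSK4 (BLP) or 0.01 μM CpG for 24 h. Supernatant IL-12p40 and IL-6 were measured by ELISA (sensitivity 16 pg/mL).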

Test [2] concerns the target T2, Toll-like receptor 4 (Mus musculus) (UniProt Q9QUK6).
T2 sequence (whole entry): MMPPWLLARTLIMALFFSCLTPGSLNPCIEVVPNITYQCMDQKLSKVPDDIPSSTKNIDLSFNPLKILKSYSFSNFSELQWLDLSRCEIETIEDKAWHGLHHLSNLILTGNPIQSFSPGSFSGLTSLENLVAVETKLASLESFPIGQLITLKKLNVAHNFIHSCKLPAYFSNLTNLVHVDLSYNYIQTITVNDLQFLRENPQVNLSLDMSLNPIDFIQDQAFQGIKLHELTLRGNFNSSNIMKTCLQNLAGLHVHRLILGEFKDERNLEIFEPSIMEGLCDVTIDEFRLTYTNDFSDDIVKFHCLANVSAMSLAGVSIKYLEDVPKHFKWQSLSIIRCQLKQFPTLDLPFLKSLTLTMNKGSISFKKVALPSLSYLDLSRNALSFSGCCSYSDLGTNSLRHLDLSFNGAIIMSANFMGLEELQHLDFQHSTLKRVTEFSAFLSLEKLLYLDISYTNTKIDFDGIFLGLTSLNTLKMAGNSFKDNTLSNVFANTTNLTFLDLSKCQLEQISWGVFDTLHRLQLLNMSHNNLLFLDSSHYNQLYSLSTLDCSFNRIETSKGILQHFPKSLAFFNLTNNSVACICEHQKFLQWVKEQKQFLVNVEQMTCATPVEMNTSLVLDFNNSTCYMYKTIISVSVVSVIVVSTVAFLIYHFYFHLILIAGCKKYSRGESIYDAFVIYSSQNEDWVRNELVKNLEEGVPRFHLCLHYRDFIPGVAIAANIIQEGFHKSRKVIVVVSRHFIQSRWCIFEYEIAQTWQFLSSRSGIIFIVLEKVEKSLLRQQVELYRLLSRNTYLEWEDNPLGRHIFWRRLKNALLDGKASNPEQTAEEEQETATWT
The experiment in a line: Inhibition of TLR4 in BALB/c mouse BMDM assessed as downregulation of LPS-stimulated IL-6 level at 5 ug/ml preincubated for 18 hrs followed by LPS challenge measured after 24 hrs by ELISA relative to control. A digest of the protocol: as §1
A general note: An ELISA detects its analyte on a solid surface through an enzyme-linked reagent.

The target of test [3] is T2, Toll-like receptor 4 (Mus musculus). The experiment in a line: Inhibition of TLR4 in BALB/c mouse BMDM assessed as downregulation of LPS-stimulated IL-12p40 level at 5 ug/ml preincubated for 18 hrs followed by LPS challenge measured after 24 hrs by ELISA relative to control. A digest of the protocol: as §1
Test [4] addresses T3, TLR2/TLR6 (Mus musculus) (UniProt Q9QUN7+Q9EPW9). The experiment in a line: Inhibition of TLR2/6 in BALB/c mouse BMDM assessed as downregulation of BLP-stimulated IL-12p40 level at 5 ug/ml preincubated for 18 hrs followed by BLP challenge measured after 24 hrs by ELISA relative to control. It counts as protein-complex assay. In short, it runs like this: as §1
Test [5] has as its target T1, Toll-like receptor 9 (Mus musculus). The experiment in a line: Inhibition of TLR9 in BALB/c mouse BMDM assessed as downregulation of CpG-stimulated IL-12p40 level at 5 ug/ml preincubated for 18 hrs followed by CpG challenge measured after 24 hrs by ELISA relative to control. In short, it runs like this: as §1
In test [6] the target is T3, TLR2/TLR6 (Mus musculus). The experiment in a line: Inhibition of TLR2/6 in BALB/c mouse BMDM assessed as downregulation of BLP-stimulated IL-6 level at 5 ug/ml preincubated for 18 hrs followed by BLP challenge measured after 24 hrs by ELISA relative to control. It counts as protein-complex assay. In short, it runs like this:
as §1

This is an account of results in ChEMBL document CHEMBL3108700, “Designing anti-inflammatory drugs from parasitic worms: a synthetic small molecule analogue of the Acanthocheilonema viteae product ES-62 prevents development of collagen-induced arthritis” (J Med Chem, 2013).

Activity calls are given as the source filed them. No rule for the calls is given here.

Take `CN(C)CCN(C)CCS(=O)(=O)NCc1ccc(Br)cc1`: the inhibition entry in test [1], in test [2] and in test [4] was “inactive” each time. The inhibition result in test [3], in test [5] and in test [6] was “Active” in each case.

On to `O=S(=O)(CCN1CCCC1)Cc1ccc(F)cc1`, for which the inhibition entry in test [1], in test [2], in test [3], in test [5] and in test [6] was “inactive” throughout. Moreover, the inhibition entry in test [4] was “Active”.

For the compound `CN(C)CCCNS(=O)(=O)Cc1ccc([N+](=O)[O-])cc1`, the inhibition result in test [1], in test [2], in test [3], in test [4] and in test [5] was “inactive” throughout. Besides, in test [6], the inhibition result is “Active”.

Turning to `CN(C)CCN(C)CCS(=O)(=O)c1ccccc1`, the inhibition result in test [1], in test [2], in test [3], in test [4], in test [5] and in test [6] was “inactive” throughout.

In the case of `O=[N+]([O-])c1ccc(CS(=O)(=O)NCCN2CCCC2)cc1`, the inhibition result in test [1], in test [2], in test [3], in test [4], in test [5] and in test [6] was “inactive” throughout.

`Cc1ccc(CS(=O)(=O)CCN(C)C)cc1`: the inhibition result in test [1], in test [4], in test [5] and in test [6] was “inactive” throughout. The inhibition entry in test [2] and in test [3] was “Active” in each case.

Regarding `COc1cccc(C(=O)NCCN2CCCC2)c1`, the inhibition entry in test [1], in test [3] and in test [4] was “Active” in each case. Moreover, the inhibition entry in test [2], in test [5] and in test [6] was “inactive” throughout.

For `CN(C)CCS(=O)(=O)Nc1ccccc1`, the inhibition entry in test [1], in test [2], in test [4], in test [5] and in test [6] was “inactive” each time. Also, the inhibition entry in test [3] was “Active”.

Take `O=C(Cc1ccccc1)NCCN1CCCC1`: the inhibition entry in test [1], in test [2], in test [3], in test [5] and in test [6] was “Active” in each case. In addition, the inhibition result in test [4] was “inactive”.

For `CN(C)CCS(=O)(=O)Nc1ccc(F)cc1`, the inhibition result in test [1], in test [2], in test [4], in test [5] and in test [6] was “inactive” throughout. For the same compound, the inhibition result in test [3] was “Active”.

`CN(C)CCCNC(=O)Cc1ccccc1`: the inhibition result in test [1], in test [2], in test [3], in test [4], in test [5] and in test [6] was “inactive” throughout.

Turning to `CN(C)CCN(C)CCS(=O)(=O)Cc1cccc(F)c1`, the inhibition result in test [1], in test [2], in test [3], in test [4], in test [5] and in test [6] was “inactive” each time.
